# ABCB6 inh MLPCN = ABCB6 transporter inhibitors, primary screen, K562-ABCB6 cells, flow cytometry, MLPCN library. K562-ABCB6 porphyrin accumulation, 1 h; hits give low values. 360,000 tested, 0.19% active. fluorescence ratio to DMSO, % at 10 µM. AID 602162, 2011;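 active = fluorescence ratio to DMSO below 75%, the collection mean minus 3 SD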;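 also: signal is porphyrin accumulated inside mitochondria; 100% equals median channel fluorescence of DMSO control wells; lower ratio means ABCB6 inhibition with less porphyrin fluorescence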
# Myeloid diff MLP = induction of myeloid progenitor differentiation, primary screen, cell-based, flow cytometry, MLPCN library | ER-HoxA9 myeloid progenitors, lysozyme-GFP differentiation | calls only at 10 µM | 360,000 tested, 1% active | AID 624256, 2012;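 active = normalized GFP-positive differentiation at or above the plate's own cutoff, the solvent-only control mean plus 3 SD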;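 also: cells exposed to compound for four days before flow analysis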
# Granule exo inh = LAMP-1 surface exposure blockers, TALL-104 cells – cell-based, flow cytometry, MLPCN library, primary screen; TALL-104 LAMP-1 surface exposure; cells stimulated with thapsigargin and PMA; inhibition, % at 10 µM; 360,000 tested, 0.66% active; AID 651702, 2012;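 active = inhibition above about 55%, limit read from the data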
# Arrestin-AP2 inh = inhibitors of beta-arrestin/AP2 binding, primary screen, biochemical, GPCR trafficking, flow cytometry; beta-arrestin 1 C-terminal peptide binding to AP2 beta2-adaptin appendage (human); FITC-arrestin peptide / GST-AP2 beads; AP2 beta2 appendage carries R879A mutation; inhibition, % at 10 µM; 340,000 tested, 0.31% active;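 active = inhibition above a set limit, near 3 SD of compounds lacking own fluorescence, cut at about 54% in these data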;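 also: plate controls were DMSO wells for no effect and 5 µM unlabelled arrestin peptide for full effect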
#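 System: GST-tagged AP2 beta2-adaptin appendage (R879A) on 4 µm glutathione beads / Reagent: FITC-arrestin peptide, 50 nM / Detection: HyperCyt-sampled flow cytometry, FL1 channel, ex 488/em 535 nm / Timing: 12 min plus 1 h, RT / Buffer or medium: PBS plus Tween 20 (0.05%) and BSA (0.1%)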
# NRP1-CendR mod = modulators of CendR peptide binding to NRP-1, primary screen, biochemical, fluorescence polarization, uHTS; FAM-RPARPAR peptide binding to NRP-1; Neuropilin-1 (Homo sapiens), O14786; 360,000 tested, 0.85% active; inhibition, % at 25 µM;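 active = inhibition or corrected inhibition above about 18%, plus a signal ratio from 0.5 to 1.5, limit read from the data, passing the limit was not always enough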
# Target sequence (O14786 whole entry, looked up): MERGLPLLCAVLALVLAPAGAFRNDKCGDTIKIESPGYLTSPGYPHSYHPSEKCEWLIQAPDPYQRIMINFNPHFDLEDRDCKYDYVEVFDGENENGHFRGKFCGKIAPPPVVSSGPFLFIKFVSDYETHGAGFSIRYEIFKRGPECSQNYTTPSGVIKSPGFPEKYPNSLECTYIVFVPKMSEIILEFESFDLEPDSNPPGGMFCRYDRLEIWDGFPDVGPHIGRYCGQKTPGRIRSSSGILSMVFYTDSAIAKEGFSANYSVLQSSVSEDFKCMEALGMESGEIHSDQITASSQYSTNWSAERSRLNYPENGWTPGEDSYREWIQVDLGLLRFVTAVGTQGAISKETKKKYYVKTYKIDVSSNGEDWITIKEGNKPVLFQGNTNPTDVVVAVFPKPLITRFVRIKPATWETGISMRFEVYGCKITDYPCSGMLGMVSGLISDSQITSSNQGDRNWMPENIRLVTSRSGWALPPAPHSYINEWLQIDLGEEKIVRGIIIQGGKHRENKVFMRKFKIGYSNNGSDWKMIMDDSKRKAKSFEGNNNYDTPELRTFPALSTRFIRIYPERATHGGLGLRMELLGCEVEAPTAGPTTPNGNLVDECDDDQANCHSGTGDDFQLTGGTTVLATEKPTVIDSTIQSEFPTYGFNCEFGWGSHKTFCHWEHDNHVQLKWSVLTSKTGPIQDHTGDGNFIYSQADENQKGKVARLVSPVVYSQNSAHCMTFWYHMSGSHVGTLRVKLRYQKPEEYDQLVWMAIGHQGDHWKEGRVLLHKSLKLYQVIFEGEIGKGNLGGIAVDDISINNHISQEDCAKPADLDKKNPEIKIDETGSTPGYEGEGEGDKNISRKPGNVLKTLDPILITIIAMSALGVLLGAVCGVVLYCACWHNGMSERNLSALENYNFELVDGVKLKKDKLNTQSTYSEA
# ATG4B inhibitor = ATG4B protease inhibitors, primary screen, biochemical, fluorescence, uHTS. Cysteine protease ATG4B (Homo sapiens), Q9Y4P1. ATG4B cleavage of LC3-PLA2, NBD-HPC fluorescence, 1 h. inhibition, % at 8.33 µM. 340,000 tested, 0.51% active; in the data active = inhibition above about 40%
# Arr-AP2 CP1 = inhibitors of arrestin peptide binding to AP2, confirmation, biochemical, cherry pick 1, flow cytometry beads; shares compounds with Arrestin-AP2 inh; GST-AP2 beads, FITC arrestin peptide binding; GST-fused beta2-adaptin appendage, R879A mutant; inhibition, % at 10 µM; 1,300 tested, 2% active; AID 504908, 2011;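 active = inhibition above a set limit, roughly 3 SD of non-fluorescent compound noise, cut at about 38% in these data; inactive = inhibition at or below that limit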;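 also: loss of bead fluorescence from 50 nM FITC arrestin peptide bound to appendage; 0% = negative control wells and 100% = excess unlabelled arrestin peptide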
# GST GSH counter = GST-fluorescein capture on glutathione beads, confirmation, artefact control for arrestin-AP2 inhibitor project, biochemical, cherry pick 1, flow cytometry. GST-fluorescein binding to GSH beads, fluorescence, counter-screen. AID 588338, 2011. inhibition, % at 10 µM. 1,300 tested, 2% active. shares compounds with Arrestin-AP2 inh;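 active = inhibition above 50%, about 3 SD of the inhibition seen with non-fluorescent compounds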;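 also: fluorescein maleimide labelled GST captured on 4 micron glutathione beads; higher means more loss of bead fluorescence from quenching or blocked binding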
# * marks the source's active call; other numbers are inactive results; i = inactive; ? = inconclusive; . = not tested or not shown. An excerpt weighted towards active compounds, which were near 3.3% of everything screened.
SMILES,ABCB6 inh MLPCN,Myeloid diff MLP,Granule exo inh,Arrestin-AP2 inh,NRP1-CendR mod,ATG4B inhibitor,Arr-AP2 CP1,GST GSH counter
CC(=O)c1c(C)[nH]c(C(=O)COc2cc(C)cc(C)c2)c1C,96.0,i,-3.9,10.2,-2.2,-2.1,.,.
O=C(Nc1cccc(C(=O)N2CCCCC2)c1)C1CCCCC1,105.0,i,2.0,-1.7,-4.3,-1.8,.,.
COc1ccc2nc(Cl)c(/C=N/Nc3ccccn3)cc2c1,96.0,i,-2.6,59.0*,-0.8,-5.7,-9.2,-13.2
COc1ccc(C)cc1-n1c(C)cc(C=O)c1C,111.0,i,2.6,10.4,5.6,-6.9,.,.
COc1ccc(Nc2ncccc2C(=O)NCc2ccccc2)cc1,130.0,i,-2.6,58.4*,-2.9,-7.0,0.0,-1.1
O=C(CCN1C(=O)/C(=C/c2ccccc2)SC1=S)NNC(=O)c1cccnc1,95.0,i,-2.0,106.4*,-6.8,-2.4,9.9,0.7
Cc1ccnc(NC(=O)c2cccc(S(=O)(=O)N3CCCC3)c2)c1,83.0,i,0.1,59.7*,14.4,-1.3,23.6,1.1
Cc1nn(-c2ccc(F)cc2)c(Cl)c1/C=C/C(=O)OCC(=O)Nc1c(F)c(F)c(F)c(F)c1F,97.0,i,3.4,104.1*,3.8,-2.7,-3.6,-1.9
NC(=O)CC1(CC(=O)O)CCCCC1,97.0,i,-1.2,-9.1,1.4,-3.3,.,.
COc1ccccc1N1CC(C(=O)Nc2nnc(SCC(=O)N3CCOCC3)s2)CC1=O (centres undefined),100.0,i,-0.3,27.1,-4.4,-6.9,.,.
CCOc1ccc(CN2CCNC(=O)C2CC(=O)NCc2csc(C(C)C)n2)cc1 (centres undefined),95.0,?,2.5,3.5,-2.7,3.5,.,.
CC1CCN(S(=O)(=O)N2CCC(C(=O)O)CC2)CC1,104.0,i,-4.9,56.5*,2.3,-0.5,19.6,-3.9
O=C(NCc1ccc(Cl)cc1)C1CCN(S(=O)(=O)c2cccc3nonc23)CC1,103.0,i,3.0,108.8*,-0.7,-12.4,22.8,51.9*
O=C(CC1(O)C(=O)Nc2ccc(Br)cc21)c1ccccc1 (centres undefined),99.0,i,-3.3,.,-1.7,.,.,.
COc1ccc2cc(C(=O)Nc3ccc(F)cc3)sc(=O)c2c1OC,94.0,i,-0.4,98.9*,-16.9,9.4,-0.8,-3.1
CN1CCN(c2ccc(CNS(=O)(=O)Cc3ccc(Cl)cc3)cc2)CC1,97.0,i,-1.6,-1.8,-0.9,1.6,.,.
CCN1C(=O)/C(=C/c2cn(C)nc2C)SC1=S,91.0,i,-1.5,4.5,-14.5,1.8,.,.
N#CC(C#N)=C1NC(N)=C(C#N)C(c2ccccc2)=C1C#N,102.0,i,-3.1,7.8,-34.8,.,.,.
COc1ccc(S(=O)(=O)c2ccc(OCC3CO3)cc2)cc1 (centres undefined),97.0,i,-1.0,64.2*,5.3,-6.3,12.0,-2.4
Cc1ccc(S(=O)(=O)N2CCCCC2)cc1NC(=O)c1ccncc1,92.0,i,-1.6,4.9,-8.9,-10.8,3.8,0.9
CCN(CC)C1CCCCC1NS(=O)(=O)c1ccc(Cl)cc1 (centres undefined),100.0,i,-7.1,10.5,-12.8,-4.9,.,.
C=C(C)COc1ccc(-c2[nH]ncc2-c2ccc(OC)cc2)c(O)c1,92.0,i,1.1,-4.6,5.9,0.6,.,.
C[C@H](CO)N1C[C@H](C)[C@@H](CN(C)C(=O)Nc2ccc(C(F)(F)F)cc2)Oc2c(NS(=O)(=O)c3ccc(F)cc3)cccc2C1=O,101.0,i,2.3,33.2,-9.4,.,.,.
CCOC(=O)C1CCCN(C(=O)c2cncc(Br)c2)CC1 (centres undefined),100.0,i,-5.5,.,8.4,.,.,.
Cc1occc1C(=O)NCc1cccs1,103.0,i,1.1,77.9*,-6.9,-3.6,9.5,0.2
SMILES,ABCB6 inh MLPCN,Myeloid diff MLP,Granule exo inh,Arrestin-AP2 inh,NRP1-CendR mod,ATG4B inhibitor,Arr-AP2 CP1,GST GSH counter
COC1=C/C(=C/c2c(N)n3nc(CC(=O)N4CCCC4)sc3nc2=O)C=CC1=O,140.0,i,-0.4,12.2,-114.5,15.2,.,.
COc1cc(/C=c2\sc3n(c2=O)CCCN=3)ccc1O,114.0,i,2.2,19.8,-16.9,-12.5,.,.
O=c1c2c3c(sc2nc2n1CCCCC2)CCC3,90.0,i,-2.7,104.3*,-7.7,4.1,-2.6,-4.7
COc1ccc(CC(=O)NNC(=O)c2cc(C)oc2C)cc1OC,103.0,i,-0.3,64.9*,4.8,2.5,6.7,-4.7
COc1ccc(Nc2nc3cc(C)ccc3cc2C#N)c(OC)c1,80.0,?,-3.3,90.8*,2.6,-3.7,11.9,75.5*
CC1CC(C)CN(C(=O)COC(=O)c2ccc(Cl)nc2)C1 (centres undefined),98.0,i,4.9,52.5,-4.7,0.4,.,.
Cc1nn(Cc2ccc(Cl)cc2Cl)c(Cl)c1/C=C/C(=O)OCC(=O)NCC(F)(F)F,94.0,i,1.1,81.4*,0.0,-12.4,-4.1,-8.3
COc1ccc(N[C@@H]2CCN3C(=O)c4ccccc4[C@@H]3C[C@H]2O)cc1,102.0,i,-2.1,0.5,-0.2,-1.8,.,.
C(#Cc1ccccc1)C[N+]1(CC#Cc2cccc3ccccc23)CCCC1,98.0,i,26.9,-0.4,-16.5,19.3,.,.
O=C(OCc1nnc(-c2ccccc2)o1)c1ccc([N+](=O)[O-])s1,100.0,i,-2.5,69.8*,-23.7,-59.5,15.1,-3.8
Cc1ccccc1Oc1nc2ccccn2c(=O)c1/C=C(\C#N)C(=O)Nc1c(C)n(C)n(-c2ccccc2)c1=O,100.0,i,0.2,-3.2,-2.0,5.1,.,.
COc1ccc(Cl)cc1NC(=O)CC(C)=O,89.0,i,-0.5,5.1,14.8,-3.6,3.1,-7.9
Nc1[nH]c(=O)ncc1F,90.0,i,0.1,0.8,1.9,7.0,.,.

# Screens: PubChem BioAssay, several laboratories
